Laboratory results as given in ChEMBL document CHEMBL1133004, “3-Alkylamino-4H-pyrido[2,3-e]-1,2,4-thiadiazine 1,1-dioxides structurally related to diazoxide and pinacidil as potassium channel openers acting on vascular smooth muscle cells: design, synthesis, and pharmacological evaluation” (2000).

Legend:
Type in all cases: functional
[1] = species: Cavia porcellus; assay: Inhibition of electrically stimulated contractions of guinea pig ileum segments.; details: read-out: ED50 (the source's name)
Outline: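 Ileum segments (4 cm, taken ≥10 cm from cecum) from adult guinea pigs (300-400 g), 1 g initial load, Krebs-bicarbonate at 37 °C, gassed 95% O2/5% CO2. Coaxial stimulation at 0.5-ms pulses, 0.1 Hz, 5-25 V, with isometric recording. Drug was added cumulatively to maximal effect and expressed as % of the 5-min pre-drug response. ED50 was assessed graphically.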

[2] = species: Rattus norvegicus; assay: Concentration giving 50% relaxation of the 30 mM KCL-induced contraction of rat aorta rings; details: read-out: ED50 (the source's name)
Outline: (§1)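 Endothelium-denuded aortic rings (3-4 mm) from fed Wistar rats (250-300 g), held at 1 g tension in Krebs-bicarbonate at 37 °C under O2/CO2 (95/5), isometric recording. After 60 min equilibration, contracted with 30 or 80 mM KCl as specified. At plateau, drug was added cumulatively to maximal relaxation or 1 mM. Glibenclamide (1 or 10 µM) was present throughout where stated. ED50 was read graphically as 50% inhibition of the KCl plateau.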

[3] = species: Rattus norvegicus; assay: Effect on Insulin secretion from rat pancreatic islets (RIS) in the presence of 16.7 mM glucose at 10 uM
Outline: (§2)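 Collagenase-isolated islets from fed Wistar rats (180-220 g), in groups of 10. Preincubated 30 min at 37 °C in bicarbonate salt medium with 2.8 mM glucose and 0.5% albumin under O2/CO2. Then incubated 90 min at 37 °C with 16.7 mM glucose plus drug. Insulin was measured by radioimmunoassay against a rat insulin standard and reported as % residual release.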

[4] = species: Rattus norvegicus; assay: Insulin secretion from rat pancreatic islets (RIS) in the presence of 16.7 mM glucose at 50 uM; outline: as §2
[5] = species: Rattus norvegicus; assay: Effect on Oxytocin-Induced contractions of rat uterus at 10 uM
Outline: (§3)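 Uterine horns from fed Wistar rats (150-200 g) primed the day before with im diethylstilboestrol dipropionate (0.1 mL/100 g of 1 mg/mL oily solution). Horns were superfused with Tyrode at 37 °C under O2/CO2 (95/5). 20 mU oxytocin was injected at 10-min intervals until contractions (AUC) were constant, then repeated ≥3 times per drug concentration. Response is given as % of the drug-free oxytocin contraction.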

[6] = species: Rattus norvegicus; assay: Effect on Oxytocin-Induced contractions of rat uterus at 100 uM; outline: as §3
[7] = species: Rattus norvegicus; assay: Effect on Oxytocin-Induced contractions of rat uterus at 50 uM; outline: as §3
[8] = species: Rattus norvegicus; assay: Effect on contractile activity of 30 mM potassium-Depolarized rat aorta incubated in the absence of Glibenclamide; details: read-out: ED50 (the source's name); outline: as §1
[9] = species: Rattus norvegicus; assay: Effect on contractile activity of 30 mM potassium-Depolarized rat aorta incubated in the presence of 1 uM Glibenclamide; details: read-out: ED50 (the source's name); outline: as §1
[10] = species: Rattus norvegicus; assay: Effect on contractile activity of 80 mM potassium-Depolarized rat aorta; details: read-out: ED50 (the source's name); outline: as §1
[11] = species: Rattus norvegicus; assay: Compound is evaluated for the effect on Oxytocin-Induced contractions of rat uterus at 10 uM; outline: as §3
[12] = species: Rattus norvegicus; assay: Compound is evaluated for the effect on Oxytocin-Induced contractions of rat uterus at 100 uM; outline: as §3
[13] = species: Rattus norvegicus; assay: Compound is evaluated for the effect on Oxytocin-Induced contractions of rat uterus at 50 uM; outline: as §3
[14] = species: Rattus norvegicus; assay: Effect on contractile activity of 30 mM potassium-Depolarized rat aorta incubated in the presence of 10 uM Glibenclamide; details: read-out: ED50 (the source's name); outline: as §1
[15] = species: Rattus norvegicus; assay: Effect on Oxytocin-Induced contractions of rat uterus at concentrations 10 uM; outline: as §3
[16] = species: Rattus norvegicus; assay: Effect on Oxytocin-Induced contractions of rat uterus at concentrations 100 uM; outline: as §3
[17] = species: Rattus norvegicus; assay: Effect on Oxytocin-Induced contractions of rat uterus at concentrations 50 uM; outline: as §3

SMILES	EC50 [1]	EC50 [2]	RIS [4]	other results
O=S1(=O)NC(NCC2CCCCC2)=Nc2ncc(Cl)cc21	17.4 µM	38.2 µM	57.7%	RIS [3]: 76.8%; Contraction [5]: 96.3%; Contraction [6]: 90.4%; Contraction [7]: 95.1%
C[C@H](NC1=NS(=O)(=O)c2cccnc2N1)c1ccccc1	> 300 µM	9.9 µM	73.3%	
O=S1(=O)NC(NCc2ccccc2)=Nc2ncc(Cl)cc21		43.6 µM	74.1%	Contraction [5]: 108.2%; Contraction [6]: 71.9%; Contraction [7]: 98.9%
CCC(C)NC1=NS(=O)(=O)c2cccnc2N1 (stereo unspecified)		50.9 µM	85.9%	
CC(C)C(C)NC1=NS(=O)(=O)c2cnccc2N1 (stereo unspecified)	> 300 µM	154 µM	7.1%	RIS [3]: 26.8%
CC(NC1=NS(=O)(=O)c2cc(Cl)cnc2N1)C(C)(C)C (stereo unspecified)	> 300 µM	2.3 µM	41.5%	EC50 [8]: 1.6 µM; EC50 [9]: 22.6 µM; EC50 [10]: 33 µM; Contraction [11]: 97.6%; Contraction [12]: 51%; Contraction [13]: 67.9%; EC50 [14]: 33.9 µM
CC(C)C(C)NC1=NS(=O)(=O)c2cccnc2N1 (stereo unspecified)	> 300 µM	27.1 µM	87.9%	EC50 [8]: 27.1 µM; EC50 [10]: > 300 µM
CC(C)NC1=NS(=O)(=O)c2cccnc2N1	> 300 µM	132 µM	78.7%	
C[C@@H](NC1=NS(=O)(=O)c2cccnc2N1)c1ccccc1	> 300 µM	65.2 µM	71.6%	
C[C@@H](NC1=NS(=O)(=O)c2cccnc2N1)C1CCCCC1	> 300 µM	29.2 µM	79.9%	
O=S1(=O)N=C(NCC2CCCCC2)Nc2ncccc21	145 µM	45.7 µM	94.2%	
CCC(C)NC1=NS(=O)(=O)c2cc(Cl)cnc2N1 (stereo unspecified)		20 µM	62.7%	
CC(C)NC1=NS(=O)(=O)c2cc(Cl)cnc2N1	> 300 µM	14.6 µM	74.4%	
C[C@H](NC1=NS(=O)(=O)c2cc(Cl)cnc2N1)C1CCCCC1	20.4 µM	3.8 µM	11.8%	RIS [3]: 71.9%; Contraction [5]: 84.9%; Contraction [6]: 43.7%; Contraction [7]: 71.4%
C[C@H](NC1=NS(=O)(=O)c2cccnc2N1)C1CCCCC1	> 300 µM	25.2 µM	76.2%	
C[C@H](NC1=NS(=O)(=O)c2cc(Cl)cnc2N1)c1ccccc1		21.2 µM	45.9%	Contraction [5]: 91%; Contraction [6]: 41.1%; Contraction [7]: 79.3%
CC(NC1=NS(=O)(=O)c2cccnc2N1)C(C)(C)C (stereo unspecified)	> 300 µM	7.5 µM	98.9%	EC50 [8]: 10.1 µM; EC50 [9]: 65.2 µM; EC50 [10]: > 300 µM; Contraction [15]: 93.8%; Contraction [16]: 57.5%; Contraction [17]: 68%; EC50 [14]: 107 µM
C[C@@H](NC1=NS(=O)(=O)c2cc(Cl)cnc2N1)c1ccccc1		38.8 µM	52.3%	Contraction [5]: 88.4%; Contraction [6]: 32.6%; Contraction [7]: 59.4%
CC(C)C(C)NC1=NS(=O)(=O)c2cc(Cl)cnc2N1 (stereo unspecified)	> 300 µM	10.6 µM	59.3%	EC50 [8]: 8.2 µM; EC50 [9]: 34.1 µM; EC50 [10]: 49.3 µM; EC50 [14]: 45.1 µM
O=S1(=O)N=C(NCc2ccccc2)Nc2ncccc21	> 300 µM	21.9 µM	86.2%	
C[C@@H](NC1=NS(=O)(=O)c2cc(Cl)cnc2N1)C1CCCCC1	13.6 µM	3.5 µM	6.7%	EC50 [8]: 3.7 µM; EC50 [9]: 5 µM; EC50 [10]: 12.3 µM; RIS [3]: 71.3%; Contraction [5]: 70.6%; Contraction [6]: 22.9%; Contraction [7]: 50.9%; EC50 [14]: 8.6 µM
CC1=NS(=O)(=O)c2cc(Cl)cnc2N1		> 300 µM	87.4%	
CC1=Nc2ccc(Cl)cc2S(=O)(=O)N1 [DIAZOXIDE]	> 300 µM	19.3 µM	28.8%	EC50 [8]: 19.5 µM; EC50 [9]: 85.8 µM; EC50 [10]: > 300 µM; RIS [3]: 70%; Contraction [11]: 93.8%; Contraction [12]: 67.7%; Contraction [13]: 76.3%; EC50 [14]: 163 µM
CC(Cc1ccc(O)cc1)NCC(O)c1cc(O)cc(O)c1 (stereo unspecified) [FENOTEROL]				Contraction [15]: 38.4%; Contraction [16]: 35.5%; Contraction [17]: 36.3%
CC(N/C(=N\C#N)Nc1ccncc1)C(C)(C)C (stereo unspecified) [PINACIDIL ANHYDROUS]	9.2 µM	0.5 µM	92.1%	EC50 [8]: 0.2 µM; EC50 [9]: 10.4 µM; EC50 [10]: 16 µM; RIS [3]: 96%; Contraction [11]: 58.1%; Contraction [12]: 38.1%; Contraction [13]: 35.5%; EC50 [14]: 42.5 µM
